# Experiments:
# Format in all cases: in vivo, C57BL/6 mice
# [1] = system: Dex-induced OHT mouse model; assay: IOP in dexamethasone-induced ocular hypertension mouse model; conditions: HL3501 0.04% BID, latanoprost 0.005% QD, or both
# How it was run: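 IOP was read with a rebound tonometer on days 0, 1, 3, 5, 7, 10, 14, 17 and 21 in male C57BL/6 mice. Ocular hypertension was pre-induced by 0.1% dexamethasone (20 µL/eye, three times daily, 2 weeks; maintained throughout). Drops were test compound 0.04% BID, latanoprost 0.005% QD, or both 5 min apart, for 21 days. Groups had 8–10 mice. Basal IOP was taken before dexamethasone.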
# [2] = system: Dex-induced OHT mouse model; assay: Electroretinography; conditions: day 21, compared with vehicle-treated group
# How it was run: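 Male C57BL/6 mice (11 weeks) received 0.1% dexamethasone eye drops (20 µL/eye) in both eyes three times daily for 2 weeks, continued through dosing. Test compound (0.04% BID), latanoprost (0.005% QD) or both were then given topically for 21 days, doses 5 min apart. ERG was run on both eyes of dark-adapted anaesthetised mice on days 0 and 21. A single white 0.3 log cd·s/m2 flash was used, and b-wave amplitude was measured.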
# [3] = system: fibronectin and α-SMA expression in the TM; conditions: after 21 days treatment
# How it was run: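 Eye sections from dexamethasone-induced hypertensive C57BL/6 mice (21 days of topical dosing) were used. Sections were incubated overnight at room temperature with fibronectin and α-SMA antibodies (1:200) and washed in 0.1 M PBST. Fluorescent secondary antibodies (1:500) were applied for 1 h. Sections were DAPI-counterstained and imaged by fluorescence microscopy focused on the trabecular meshwork.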
# [4] = system: RGCs; assay: Hematoxylin and eosin staining of retinal sections; conditions: after 21 days treatment, H&E retinal cross-sections
# How it was run: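 In dexamethasone-induced hypertensive C57BL/6 mice treated topically for 21 days, eyes were enucleated after euthanasia and fixed in 10% formalin for 24 h. They were paraffin-embedded and sectioned. Retinal sections were stained with hematoxylin (0.1% plus 10% ammonium) for 3–5 min, then 1% eosin Y for 1 min. Slides were dehydrated through ethanol and xylene and scanned to assess RGCs.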
# [5] = system: MMP-2/TIMP-2 and MMP-9/TIMP-1 ratios; conditions: retinal extracts, normalized to α-tubulin
# How it was run: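 Three mice per group were used (dexamethasone-induced hypertension, 21 days of topical dosing). Retinas were homogenised in RIPA buffer (pH 8.0) and centrifuged at 14,000g for 30 min at 4°C. Protein (10 µg/lane) was run on 10% SDS-PAGE and blotted. Membranes were probed overnight at room temperature for MMP-2, MMP-9, TIMP-1 and TIMP-2. Bands were detected by ECL densitometry and normalised to α-tubulin, and MMP-2/TIMP-2 and MMP-9/TIMP-1 ratios were calculated.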
compound,measurement,setting,value
"CC(C)OC(=O)CCC/C=C\C[C@@H]1[C@@H](CC[C@@H](O)CCc2ccccc2)[C@H](O)C[C@@H]1O [Latanoprost, latanoprost]",IOP effect over 3 weeks in Dex-induced OHT mouse model (in words),[1],consistent IOP-lowering effect
same,b-wave values on day 21 (in words),[2],did not decrease as much
same,Fibronectin and α-SMA expression in the TM compared with vehicle (in words),[3],suppressed
same,RGC loss (in words),[4],less affected by RGC loss
same,MMP-2/TIMP-2 ratio (in words),[5],increased
same,MMP-9/TIMP-1 ratio (in words),[5],increased
